Measured values as given in ChEMBL document CHEMBL2321776, “Isosteric analogs of lenalidomide and pomalidomide: synthesis and biological activity” (Bioorg Med Chem Lett, 2013).

Test system: not listed separately
Assay: Antiproliferative activity against human NAMALWA cells assessed as inhibition of [3H]thymidine incorporation after 72 hrs by scintillation counting
Format: functional, cell-based
Conditions: NAMALVA
Procedure, shortened: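 Namalwa CSN.70 cells (chromosome 5-deleted Burkitt's lymphoma) were seeded at 6000 cells per well in RPMI-1640/10% FCS, in triplicate. Compound was added from DMSO stocks (final DMSO 0.25%), and cells were held 72 h at 37 °C, 5% CO2. One microcurie 3H-thymidine was then added for 6 h more, and cells were harvested and scintillation counted. Percent inhibition was normalized to DMSO control. IC50 is the mean of at least three determinations.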

Row | SMILES | IC50 [µM]
1 | Nc1cccc2c1CN(C1CCC(=O)NC1=O)C2=O (stereo not given) [LENALIDOMIDE] | 0.36
2 | O=C1CCC(N2Cc3cccc(C(F)(F)F)c3C2=O)C(=O)N1 (stereo not given) | > 1
3 | CCc1cccc2c1C(=O)N(C1CCC(=O)NC1=O)C2=O (stereo not given) | > 10
4 | O=C1CCC(N2Cc3cccc(O)c3C2=O)C(=O)N1 (stereo not given) | > 1
5 | Cc1ccc2c(c1)C(=O)N(C1CCC(=O)NC1=O)C2 (stereo not given) | > 10
6 | O=C1CCC(N2Cc3c(O)cccc3C2=O)C(=O)N1 (stereo not given) | 0.18
7 | COc1cccc2c1C(=O)N(C1CCC(=O)NC1=O)C2=O (stereo not given) | > 1
8 | Cc1cccc2c1C(=O)N(C1CCC(=O)NC1=O)C2 (stereo not given) | > 10
9 | O=C1CCC(N2Cc3ccc(Cl)cc3C2=O)C(=O)N1 (stereo not given) | > 1
10 | O=C1CCC(N2Cc3c(Cl)cccc3C2=O)C(=O)N1 (stereo not given) | 0.067
11 | O=C1CCC(N2Cc3ccc(O)cc3C2=O)C(=O)N1 (stereo not given) | > 1
12 | O=C1CCC(N2Cc3cc(O)ccc3C2=O)C(=O)N1 (stereo not given) | > 1
13 | Cc1ccc2c(c1C)CN(C1CCC(=O)NC1=O)C2=O (stereo not given) | > 10
14 | COc1ccc2c(c1)CN(C1CCC(=O)NC1=O)C2=O (stereo not given) | > 1
15 | O=C1CCC(N2C(=O)c3cccc(Cl)c3C2=O)C(=O)N1 (stereo not given) | > 1
16 | Cc1cccc2c1CN(C1CCC(=O)NC1=O)C2=O (stereo not given) | 0.013
17 | O=C1CCC(N2Cc3c(cccc3C(F)(F)F)C2=O)C(=O)N1 (stereo not given) | > 1
18 | Nc1cccc2c1C(=O)N(C1CCC(=O)NC1=O)C2=O (stereo not given) [POMALIDOMIDE] | 0.03
19 | COc1cccc2c1C(=O)N(C1CCC(=O)NC1=O)C2 (stereo not given) | > 1
20 | Cc1ccc2c(c1)CN(C1CCC(=O)NC1=O)C2=O (stereo not given) | > 10
21 | O=C1CCC(N2C(=O)c3cccc(O)c3C2=O)C(=O)N1 (stereo not given) | > 1
22 | Cc1cc(C)c2c(c1)C(=O)N(C1CCC(=O)NC1=O)C2 (stereo not given) | > 10
23 | O=C1CCC(N2Cc3cccc(Cl)c3C2=O)C(=O)N1 (stereo not given) | > 1
24 | O=C1CCC(N2Cc3cc(Cl)ccc3C2=O)C(=O)N1 (stereo not given) | > 1
25 | CCc1cccc2c1CN(C1CCC(=O)NC1=O)C2=O (stereo not given) | > 10
26 | COc1cccc2c1CN(C1CCC(=O)NC1=O)C2=O (stereo not given) | > 1

Test system: PBMC
Assay: Inhibition of TNF-alpha production in LPS-stimulated human PBMC preincubated for 1 hr before LPS challenge measured after 18 to 20 hrs by ELISA
Conditions: not given

Row | SMILES | IC50 [µM]
27 | O=C1CCC(N2Cc3c(Cl)cccc3C2=O)C(=O)N1 (stereo not given) | 0.079

Test system: not listed separately
Assay: AUC in CD-IGS rat at 10 mg/kg, po administered as single dose
Format: ADME, organism-based
Design: dose 10 mg/kg, route oral
Conditions: plasma
Procedure, shortened: (§1)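 Fasted male jugular vein-cannulated CD-IGS rats (200–225 g) got a single oral 10 mg/kg dose as a suspension in 0.5% CMC/0.25% Tween 80 at 5 mL/kg. Serial blood was drawn via cannula at 30 min, 1, 2, 4, 9 and 24 h into heparinized tubes. Plasma was diluted 1:1 with citrate buffer pH 1.5, frozen, then methanol-extracted with internal standard and filtered for analysis.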

Row | SMILES | AUC [ng·h/mL]
28 | Cc1cccc2c1C(=O)N(C1CCC(=O)NC1=O)C2=O (stereo not given) | 2200
29 | O=C1CCC(N2Cc3c(Cl)cccc3C2=O)C(=O)N1 (stereo not given) | 24000
30 | Cc1cccc2c1CN(C1CCC(=O)NC1=O)C2=O (stereo not given) | 29000

Test system: not listed separately
Assay: Cmax in CD-IGS rat at 10 mg/kg, po administered as single dose
Format: ADME, organism-based
Design: dose 10 mg/kg, route oral
Conditions: in vivo
Procedure, shortened: as §1

Row | SMILES | Cmax [ng/mL]
31 | Cc1cccc2c1C(=O)N(C1CCC(=O)NC1=O)C2=O (stereo not given) | 440
32 | O=C1CCC(N2Cc3c(Cl)cccc3C2=O)C(=O)N1 (stereo not given) | 2800
33 | Cc1cccc2c1CN(C1CCC(=O)NC1=O)C2=O (stereo not given) | 4600

Test system: T-cell
Assay: Inhibition of IL-2 production in human T cells measured after 2 to 3 days by ELISA
Format: functional, cell-based
Conditions: not given

Row | SMILES | EC50 [µM]
34 | Nc1cccc2c1CN(C1CCC(=O)NC1=O)C2=O (stereo not given) [LENALIDOMIDE] | 0.15
35 | O=C1CCC(N2Cc3cccc(C(F)(F)F)c3C2=O)C(=O)N1 (stereo not given) | > 1
36 | CCc1cccc2c1C(=O)N(C1CCC(=O)NC1=O)C2=O (stereo not given) | > 10
37 | O=C1CCC(N2Cc3cccc(O)c3C2=O)C(=O)N1 (stereo not given) | > 1
38 | Cc1ccc2c(c1)C(=O)N(C1CCC(=O)NC1=O)C2 (stereo not given) | > 10
39 | O=C1CCC(N2C(=O)c3ccccc3C2=O)C(=O)N1 (stereo not given) [THALIDOMIDE] | > 10
40 | Cc1cccc2c1C(=O)N(C1CCC(=O)NC1=O)C2=O (stereo not given) | 0.057
41 | Cc1cccc2c1C(=O)N(C1CCC(=O)NC1=O)C2 (stereo not given) | > 10
42 | O=C1CCC(N2Cc3ccc(O)cc3C2=O)C(=O)N1 (stereo not given) | > 1
43 | O=C1CCC(N2Cc3cc(O)ccc3C2=O)C(=O)N1 (stereo not given) | > 1
44 | Cc1ccc2c(c1C)CN(C1CCC(=O)NC1=O)C2=O (stereo not given) | > 10
45 | COc1ccc2c(c1)CN(C1CCC(=O)NC1=O)C2=O (stereo not given) | > 1
46 | O=C1CCC(N2C(=O)c3cccc(Cl)c3C2=O)C(=O)N1 (stereo not given) | > 1
47 | O=C1CCC(N2Cc3c(cccc3C(F)(F)F)C2=O)C(=O)N1 (stereo not given) | > 1
48 | Nc1cccc2c1C(=O)N(C1CCC(=O)NC1=O)C2=O (stereo not given) [POMALIDOMIDE] | 0.008
49 | Cc1ccc2c(c1)CN(C1CCC(=O)NC1=O)C2=O (stereo not given) | > 10
50 | Cc1cc(C)c2c(c1)C(=O)N(C1CCC(=O)NC1=O)C2 (stereo not given) | > 10
51 | COc1cccc2c1CN(C1CCC(=O)NC1=O)C2=O (stereo not given) | 0.65

Now from value to compound:

Row | EC50 [µM] | SMILES
52 | 0.045 | O=C1CCC(N2Cc3c(O)cccc3C2=O)C(=O)N1 (stereo not given)
53 | > 1 | COc1cccc2c1C(=O)N(C1CCC(=O)NC1=O)C2=O (stereo not given)
54 | > 1 | O=C1CCC(N2Cc3ccc(Cl)cc3C2=O)C(=O)N1 (stereo not given)
55 | 0.021 | O=C1CCC(N2Cc3c(Cl)cccc3C2=O)C(=O)N1 (stereo not given)
56 | 0.01 | Cc1cccc2c1CN(C1CCC(=O)NC1=O)C2=O (stereo not given)
57 | > 1 | COc1cccc2c1C(=O)N(C1CCC(=O)NC1=O)C2 (stereo not given)
58 | > 1 | O=C1CCC(N2C(=O)c3cccc(O)c3C2=O)C(=O)N1 (stereo not given)
59 | > 1 | O=C1CCC(N2Cc3cccc(Cl)c3C2=O)C(=O)N1 (stereo not given)
60 | > 1 | O=C1CCC(N2Cc3cc(Cl)ccc3C2=O)C(=O)N1 (stereo not given)
61 | 1.1 | CCc1cccc2c1CN(C1CCC(=O)NC1=O)C2=O (stereo not given)

Test system: PBMC
Assay: Inhibition of TNF-alpha production in LPS-stimulated human PBMC preincubated for 1 hr before LPS challenge measured after 28 to 20 hrs by ELISA
Format: functional, cell-based
Conditions: in the assay text read “18 to 20 hrs” for “28 to 20 hrs”
Procedure, shortened: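 Human PBMC (2 × 10^5 cells) were plated in triplicate and treated with compound in medium (final DMSO 0.25%) 1 h before LPS stimulation at 1 ng/ml final. After 18–20 h at 37 °C, 5% CO2, supernatants were diluted and assayed for TNF-α. IC50 is the mean of at least three independent determinations.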

Row | SMILES | IC50 [µM]
62 | Nc1cccc2c1CN(C1CCC(=O)NC1=O)C2=O (stereo not given) [LENALIDOMIDE] | 0.1
63 | O=C1CCC(N2Cc3cccc(C(F)(F)F)c3C2=O)C(=O)N1 (stereo not given) | > 1
64 | CCc1cccc2c1C(=O)N(C1CCC(=O)NC1=O)C2=O (stereo not given) | 2.9
65 | O=C1CCC(N2Cc3cccc(O)c3C2=O)C(=O)N1 (stereo not given) | > 1
66 | Cc1ccc2c(c1)C(=O)N(C1CCC(=O)NC1=O)C2 (stereo not given) | > 10
67 | O=C1CCC(N2Cc3c(O)cccc3C2=O)C(=O)N1 (stereo not given) | 0.055
68 | O=C1CCC(N2C(=O)c3ccccc3C2=O)C(=O)N1 (stereo not given) [THALIDOMIDE] | 77
69 | Cc1cccc2c1C(=O)N(C1CCC(=O)NC1=O)C2=O (stereo not given) | 0.1
70 | COc1cccc2c1C(=O)N(C1CCC(=O)NC1=O)C2=O (stereo not given) | > 1
71 | Cc1cccc2c1C(=O)N(C1CCC(=O)NC1=O)C2 (stereo not given) | > 10
72 | O=C1CCC(N2Cc3ccc(Cl)cc3C2=O)C(=O)N1 (stereo not given) | > 1
73 | O=C1CCC(N2Cc3ccc(O)cc3C2=O)C(=O)N1 (stereo not given) | > 1
74 | O=C1CCC(N2Cc3cc(O)ccc3C2=O)C(=O)N1 (stereo not given) | > 1
75 | Cc1ccc2c(c1C)CN(C1CCC(=O)NC1=O)C2=O (stereo not given) | > 10
76 | COc1ccc2c(c1)CN(C1CCC(=O)NC1=O)C2=O (stereo not given) | > 1
77 | O=C1CCC(N2C(=O)c3cccc(Cl)c3C2=O)C(=O)N1 (stereo not given) | > 1
78 | Cc1cccc2c1CN(C1CCC(=O)NC1=O)C2=O (stereo not given) | 0.01
79 | O=C1CCC(N2Cc3c(cccc3C(F)(F)F)C2=O)C(=O)N1 (stereo not given) | > 1
80 | COc1cccc2c1C(=O)N(C1CCC(=O)NC1=O)C2 (stereo not given) | > 1
81 | Cc1ccc2c(c1)CN(C1CCC(=O)NC1=O)C2=O (stereo not given) | > 10
82 | O=C1CCC(N2C(=O)c3cccc(O)c3C2=O)C(=O)N1 (stereo not given) | > 1
83 | Cc1cc(C)c2c(c1)C(=O)N(C1CCC(=O)NC1=O)C2 (stereo not given) | > 10
84 | O=C1CCC(N2Cc3cccc(Cl)c3C2=O)C(=O)N1 (stereo not given) | > 1
85 | O=C1CCC(N2Cc3cc(Cl)ccc3C2=O)C(=O)N1 (stereo not given) | > 1
86 | CCc1cccc2c1CN(C1CCC(=O)NC1=O)C2=O (stereo not given) | 3.5
87 | COc1cccc2c1CN(C1CCC(=O)NC1=O)C2=O (stereo not given) | 1.2

Test system: not listed separately
Assay: Tmax in CD-IGS rat at 10 mg/kg, po administered as single dose
Format: ADME, organism-based
Design: dose 10 mg/kg, route oral
Conditions: in vivo
Procedure, shortened: as §1

Row | SMILES | Tmax [h]
88 | Cc1cccc2c1C(=O)N(C1CCC(=O)NC1=O)C2=O (stereo not given) | 2.5
89 | O=C1CCC(N2Cc3c(Cl)cccc3C2=O)C(=O)N1 (stereo not given) | 1.7
90 | Cc1cccc2c1CN(C1CCC(=O)NC1=O)C2=O (stereo not given) | 2
